This note sets out measurements from ChEMBL document CHEMBL1129519, “Optimal recognition of neutral endopeptidase and angiotensin-converting enzyme active sites by mercaptoacyldipeptides as a means to design potent dual inhibitors” (J Med Chem, 1996).

Molecules are shown by their SMILES.

The target of experiment [1] is T1, Angiotensin-converting enzyme (Rattus norvegicus, UniProt P47820).
T1 sequence (P47820 whole entry): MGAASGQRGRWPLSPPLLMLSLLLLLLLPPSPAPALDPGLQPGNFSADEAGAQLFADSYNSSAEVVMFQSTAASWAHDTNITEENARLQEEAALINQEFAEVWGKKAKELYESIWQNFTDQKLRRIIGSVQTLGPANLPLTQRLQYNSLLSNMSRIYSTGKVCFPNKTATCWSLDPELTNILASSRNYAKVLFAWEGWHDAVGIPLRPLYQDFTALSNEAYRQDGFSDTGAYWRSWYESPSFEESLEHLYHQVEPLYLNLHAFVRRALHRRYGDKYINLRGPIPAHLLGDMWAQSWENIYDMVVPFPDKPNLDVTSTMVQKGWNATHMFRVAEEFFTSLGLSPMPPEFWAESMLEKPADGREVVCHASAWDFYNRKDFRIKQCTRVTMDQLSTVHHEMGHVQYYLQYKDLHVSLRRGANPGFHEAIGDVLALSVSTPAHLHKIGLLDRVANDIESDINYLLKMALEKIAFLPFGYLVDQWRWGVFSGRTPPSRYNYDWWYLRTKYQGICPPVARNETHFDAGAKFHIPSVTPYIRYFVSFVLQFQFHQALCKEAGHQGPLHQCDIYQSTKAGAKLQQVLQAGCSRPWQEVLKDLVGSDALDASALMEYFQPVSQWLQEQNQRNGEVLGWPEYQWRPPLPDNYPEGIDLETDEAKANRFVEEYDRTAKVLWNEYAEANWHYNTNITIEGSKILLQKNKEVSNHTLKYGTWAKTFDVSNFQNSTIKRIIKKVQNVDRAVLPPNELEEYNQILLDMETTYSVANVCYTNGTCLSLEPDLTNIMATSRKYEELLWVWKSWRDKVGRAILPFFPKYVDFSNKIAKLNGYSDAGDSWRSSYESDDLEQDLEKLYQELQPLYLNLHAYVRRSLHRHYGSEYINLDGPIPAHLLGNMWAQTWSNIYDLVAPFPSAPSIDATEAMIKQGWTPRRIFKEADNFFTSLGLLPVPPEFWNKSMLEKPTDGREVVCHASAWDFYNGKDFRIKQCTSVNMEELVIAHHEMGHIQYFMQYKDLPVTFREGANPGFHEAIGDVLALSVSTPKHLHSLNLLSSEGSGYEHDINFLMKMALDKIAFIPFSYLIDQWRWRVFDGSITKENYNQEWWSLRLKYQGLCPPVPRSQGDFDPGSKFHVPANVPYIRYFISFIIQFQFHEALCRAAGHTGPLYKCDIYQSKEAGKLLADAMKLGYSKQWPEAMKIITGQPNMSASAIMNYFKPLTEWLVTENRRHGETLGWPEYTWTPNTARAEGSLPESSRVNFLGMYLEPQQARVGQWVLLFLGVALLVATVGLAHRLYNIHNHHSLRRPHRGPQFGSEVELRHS
Nature of the experiment: Inhibitory activity against angiotensin I converting enzyme. In short, it runs like this: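 Rat testis enzyme purified to homogeneity, 0.02 pmol/100 µL final, preincubated 15 min at 37 °C with varied inhibitor levels in 50 mM Tris-HCl pH 8.0. N-Cbz-Phe-His-Leu then added to 0.05 mM final and run 15 min. Stopped with 2 M NaOH, His-Leu measured fluorimetrically (ex 365, em 495 nm) against a His-Leu calibration curve. IC50 as mean ± SEM of three independent determinations, each in triplicate.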

A further experiment deals with T2, Neprilysin (Oryctolagus cuniculus, UniProt P08049).
T2 sequence (P08049 whole entry): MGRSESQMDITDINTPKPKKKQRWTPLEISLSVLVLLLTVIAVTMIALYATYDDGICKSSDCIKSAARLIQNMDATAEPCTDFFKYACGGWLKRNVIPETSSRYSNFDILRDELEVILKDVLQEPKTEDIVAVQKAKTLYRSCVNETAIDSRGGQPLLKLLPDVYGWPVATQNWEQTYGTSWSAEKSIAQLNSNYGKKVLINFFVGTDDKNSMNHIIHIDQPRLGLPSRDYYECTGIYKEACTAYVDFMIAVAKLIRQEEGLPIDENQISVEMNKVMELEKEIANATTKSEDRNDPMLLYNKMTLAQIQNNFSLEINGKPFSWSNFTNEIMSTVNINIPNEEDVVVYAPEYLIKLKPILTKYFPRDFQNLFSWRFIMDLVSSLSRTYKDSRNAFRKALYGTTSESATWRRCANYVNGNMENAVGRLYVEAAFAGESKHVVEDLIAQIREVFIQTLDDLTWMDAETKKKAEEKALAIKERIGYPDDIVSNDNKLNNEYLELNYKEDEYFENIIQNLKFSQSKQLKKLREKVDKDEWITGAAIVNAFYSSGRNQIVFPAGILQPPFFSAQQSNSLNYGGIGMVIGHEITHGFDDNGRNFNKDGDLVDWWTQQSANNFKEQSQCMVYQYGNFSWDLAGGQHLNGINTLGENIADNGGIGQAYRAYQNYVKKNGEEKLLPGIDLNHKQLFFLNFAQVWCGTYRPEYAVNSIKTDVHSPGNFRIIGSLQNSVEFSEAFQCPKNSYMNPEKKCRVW
Nature of the experiment: Inhibitory activity was tested against neutral endopeptidase. The procedure, abridged: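 Rabbit kidney enzyme purified to homogeneity, 1 pmol/100 µL final, preincubated 15 min at 25 °C with or without rising inhibitor concentrations in 50 mM Tris-HCl pH 7.4. [3H]Tyr-D-Ala2-Leu-enkephalin then added to 20 nM final and run 30 min. Stopped with 0.5 M HCl, tritiated metabolites separated on polystyrene beads. IC50 as mean ± SEM of three independent determinations, each in triplicate.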

For `CC[C@@H](C)[C@H](NC(=O)[C@@H](S)Cc1ccccc1)C(=O)N1CCCC1C(=O)O` (stereo partly drawn), the IC50 in experiment [1] was 1.7 nM; against Neprilysin, 24 nM.
The like results for `C[C@H](NC(=O)[C@H](Cc1ccccc1)NC(=O)[C@@H](S)Cc1ccccc1)C(=O)O` were, in that order, 7.1 nM and 2.3 nM.
Consider `CC[C@H](C)[C@H](S)C(=O)N[C@H](C(=O)N1CCC[C@H]1C(=O)O)C(C)C`, for which the IC50 in experiment [1] is 0.58 nM; at Neprilysin it was 190 nM.
`O=C(O)[C@H](Cc1cccc2ccccc12)NC(=O)[C@H](Cc1ccccc1)NC(=O)[C@@H](S)Cc1ccccc1`: the results for the IC50 (in experiment [1]; on Neprilysin) were 50 nM and 120 nM, respectively.
Taken in the same sequence, the figures for `CC(C)[C@H](NC(=O)[C@@H](S)Cc1ccccc1)C(=O)N1CC(O)CC1C(=O)O` (stereo partly drawn) were 100 nM and 63 nM.
For the molecule `C[C@H](NC(=O)[C@H](Cc1ccccc1)NC(=O)CS)C(=O)O`, the IC50 in experiment [1] worked out at 220 nM; against Neprilysin, 14 nM.
Take `CC(C)[C@H](NC(=O)[C@@H](S)CCc1ccccc1)C(=O)N[C@@H](Cc1ccc(O)cc1)C(=O)O`: the results for the IC50 (in experiment [1]; against Neprilysin) were 1.6 nM and 10 nM, respectively.
For `CC(C)[C@H](NC(=O)[C@@H](S)Cc1ccccc1)C(=O)N1CCCC1C(=O)O` (stereo partly drawn), the values for the IC50 (in experiment [1]; on Neprilysin) were 0.85 nM and 24 nM, respectively.
Consider `CC[C@@H](C)[C@H](NC(=O)[C@@H](S)c1ccccc1)C(=O)N1CCCC1C(=O)O` (stereo partly drawn), for which the IC50 in experiment [1] turned out to be 28 nM; against Neprilysin, 130 nM.
The like results for `C[C@H](NC(=O)[C@@H](S)Cc1ccccc1)C(=O)N1CCC[C@H]1C(=O)O` were, in that order, 0.3 nM and 3.8 nM.
Take `C[C@H](NC(=O)[C@@H](S)Cc1ccccc1)C(=O)N1CCCCC1C(=O)O` (stereo partly drawn): the IC50 in experiment [1] is 1.6 nM; at Neprilysin it was 9.5 nM.
Taken in the same sequence, the figures for `O=C(O)[C@H](Cc1ccc(O)cc1)NC(=O)[C@H](Cc1ccccc1)NC(=O)[C@@H](S)CCc1ccccc1` were 1.5 nM and 20 nM.
On to `CCCC[C@H](NC(=O)[C@@H](S)Cc1ccccc1)C(=O)N[C@@H](Cc1ccc(O)cc1)C(=O)O`, for which the IC50 amounted to 4 nM in experiment [1] and 2.8 nM against Neprilysin.
Turning to `C[C@H](NC(=O)[C@@H](S)Cc1ccccc1)C(=O)O`, the IC50 in experiment [1] worked out at 40 nM; against Neprilysin it was 4 nM.
Turning to `CC[C@H](C)[C@H](NC(=O)[C@@H](S)c1ccccc1)C(=O)N[C@@H](Cc1ccc(O)cc1)C(=O)O`, the IC50 came out at 3.5 nM in experiment [1] and 4.5 nM against Neprilysin.
In the case of `CC(c1ccccc1)[C@H](S)C(=O)N[C@H](C(=O)N1CCCC[C@H]1C(=O)O)C(C)C` (stereo partly drawn), the IC50 came out at 110 nM in experiment [1] and 180 nM at Neprilysin.
Regarding `CC(C)C[C@H](NC(=O)[C@@H](S)Cc1ccccc1)C(=O)N[C@@H](Cc1ccc(O)cc1)C(=O)O`, the half-maximal inhibitory concentration (IC50) turned out to be 3 nM in experiment [1] and 2.2 nM on Neprilysin.
For `CC[C@H](C)[C@H](S)C(=O)N[C@@H](C)C(=O)N1c2ccccc2CC1C(=O)O` (stereo partly drawn), the IC50 in experiment [1] stood at 3.3 nM; against Neprilysin, 180 nM.
As for `O=C(O)C1CCCN1C(=O)[C@H](Cc1ccccc1)NC(=O)[C@@H](S)Cc1ccccc1` (stereo partly drawn), the figures for the half-maximal inhibitory concentration (IC50) (in experiment [1]; at Neprilysin) were 1.1 nM and 30 nM, respectively.
Taken in the same sequence, the figures for `CC[C@H](C)[C@H](NC(=O)[C@@H](S)C(C)C)C(=O)N1C(C(=O)O)CC2CCCCC21` (stereo partly drawn) were 28 nM and 175 nM.
In the case of `CC[C@H](C)[C@H](S)C(=O)N[C@H](C(=O)N[C@@H](Cc1ccc(O)cc1)C(=O)O)C(C)C`, the IC50 in experiment [1] turned out to be 1.9 nM; on Neprilysin, 5.3 nM.
Taken in the same sequence, the figures for `CC[C@@H](C)[C@H](NC(=O)[C@@H](S)C(C)OCc1ccccc1)C(=O)N[C@@H](Cc1ccc(O)cc1)C(=O)O` (stereo partly drawn) were 7.1 nM and 4.1 nM.
Taken in the same sequence, the figures for `CC(C)[C@H](NC(=O)[C@@H](S)Cc1ccccc1)C(=O)N[C@@H](Cc1ccc(O)cc1)C(=O)O` were 4 nM and 3.6 nM.
In the case of `CC[C@H](C)[C@H](S)C(=O)N[C@@H](Cc1ccccc1)C(=O)N[C@@H](Cc1ccc(O)cc1)C(=O)O`, the values for the IC50 (in experiment [1]; at Neprilysin) were 10 nM and 3.5 nM, respectively.

By IC50 is commonly meant the concentration that inhibits the measured activity by half. Lower therefore signals greater potency in that assay.
